Screening results: PubChem, Broad Institute
EWS-Fli block: inhibitors of EWS/Fli oncoprotein transcriptional activity; 350,000 tested, 0.67% active; AID 651661; A673 NR0B1-luciferase reporter, viability-normalised; inhibition, % at 12.6 µM;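 active = mean inhibition of at least 50% after viability correction, with every replicate also passing that limit; inconclusive = mean reaches 50% but only one of two replicates passes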;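 note: firefly luciferase signal divided by Alamar Blue viability fluorescence both relative to DMSO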
Xi reactivation: X-chromosome reactivation activator | activation, % at 7.58 µM | AID 743238 | XiGFP mouse fibroblasts, % GFP-positive cells imaging, 3 d; cells co-treated with 5-aza-dC sensitizer; scaled so ellipticine positive control = 100% | 360,000 tested, 0.055% active;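 active = mean normalized replicate activation at least 10% and every replicate at or above 10%; inconclusive = only one of the two criteria met; inactive = mean below 10% and not all replicates reach 10%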
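System: 68-5-11 XiGFP fibroblast line; Timing: 3 days compound exposure; Compound dosing: one concentration, pinned; Benchmarks: positive control ellipticine, 6 µM final; Buffer or medium: DMEM containing 5-aza-dC.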
PGC1a acetyl inh: PGC1a acetylation modulation, inhibitor mode | U2OS PGC1a acetylation, AlphaScreen anti-acetyl-lysine; with virally co-expressed GCN5 acetyltransferase | inhibition, % at 15.6 µM | 350,000 tested, 0.17% active | AID 651687;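 active = every replicate shows inhibition of at least 40%; inconclusive = mean inhibition at least 40% but some replicate below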
AF4-AF9 inh: MLL-AF4/AF9 protein interaction inhibition | AID 651704 | P42568 | AlphaScreen, biotin-AF4 peptide binding to FLAG-AF9 | inhibition, % at 10 µM | 350,000 tested, 0.47% active;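 active = every replicate reaching a set inhibition limit, whatever the replicate mean, cut at about 25% in these data; inconclusive = mean inhibition reaches that limit but some replicates miss it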
Target sequence (P42568 whole entry, looked up): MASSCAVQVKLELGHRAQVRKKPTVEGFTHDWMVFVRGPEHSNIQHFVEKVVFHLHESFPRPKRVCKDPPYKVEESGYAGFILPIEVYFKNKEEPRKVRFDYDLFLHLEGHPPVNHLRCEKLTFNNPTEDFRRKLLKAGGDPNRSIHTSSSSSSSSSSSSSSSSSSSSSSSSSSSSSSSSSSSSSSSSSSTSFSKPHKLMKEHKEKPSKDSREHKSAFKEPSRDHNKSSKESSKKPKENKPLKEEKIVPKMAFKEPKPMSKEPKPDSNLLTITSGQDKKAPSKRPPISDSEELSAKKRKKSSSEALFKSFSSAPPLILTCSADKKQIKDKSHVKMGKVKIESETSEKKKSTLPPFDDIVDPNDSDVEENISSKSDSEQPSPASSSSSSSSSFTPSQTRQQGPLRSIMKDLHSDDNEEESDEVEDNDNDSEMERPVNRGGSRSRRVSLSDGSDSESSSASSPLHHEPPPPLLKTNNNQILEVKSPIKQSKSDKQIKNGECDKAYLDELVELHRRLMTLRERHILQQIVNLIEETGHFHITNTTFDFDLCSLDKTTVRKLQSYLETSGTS
GSIS activator: GLuc luminescence reporter in INS-1E cells, primary screen for activators of glucose-dependent secretion of insulin; INS-1E GLuc reporter insulin secretion, 2-3 h; activation, % at 16.6 µM; 370,000 tested, 0.61% active; AID 743287;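 active = lowest replicate activation of at least 40%, so every replicate reaches that level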
PAX8 reporter: inhibitors of PAX8 transcriptional activity in RMG-I cells. inhibition, % at 12.6 µM. 360,000 tested, 1.2% active. RMG-I TPO-luciferase reporter, SteadyGlo, 24 h;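 active = mean replicate inhibition at least 60% with every replicate also reaching 60%; inconclusive = only one of the two criteria is met; inactive = mean below 60% and not all replicates reaching 60%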;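 note: luciferase light reporting Pax8 driven TPO promoter activity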
Numbers stand for hits; i = inactive; ? = inconclusive; nt = no result shown. An excerpt weighted towards active compounds, which were near 2.1% of everything screened.

SMILES	EWS-Fli block	Xi reactivation	PGC1a acetyl inh	AF4-AF9 inh	GSIS activator	PAX8 reporter
CC(=O)C1=C(C)NC(SCC(N)=O)=C(C#N)C1CC(C)C (centres undefined)	i	i	i	i	i	i
C[C@@H]1CN([C@@H](C)CO)S(=O)(=O)c2ccc(C#Cc3ccncc3)cc2O[C@H]1CN(C)C(=O)Nc1ccc2c(c1)OCO2	71.4	i	i	i	i	103.1
Cc1cccc(-c2cccc3[nH]c4c(c23)CCN2C(=O)[C@H]3[C@H](C)ON(C)[C@H]3C[C@@H]42)c1	i	48	nt	nt	i	i
COCC#Cc1cnc2c(c1)C(=O)N([C@H](C)CO)C[C@@H](C)[C@@H](CN(C)S(=O)(=O)c1ccccc1)O2	i	i	i	i	i	nt
Cc1ccc(-c2nnc(SCC(=O)Nc3ccc4c(c3)oc3ccccc34)n2C)c(Cl)c1	nt	nt	i	nt	nt	i
COc1ccc(-c2cc(NC=O)c3ncc(-c4ccc(OC)c(OC)c4)n3c2)cc1OC	i	i	i	i	nt	i
COc1ccc2c3c(n(C)c2c1)[C@@H](CO)N(C)CC31CN(S(=O)(=O)c2cn(C)cn2)C1	i	i	i	i	i	nt
C[C@@H]1CN([C@H](C)CO)C(=O)Cc2cc(NC(=O)Nc3ccc(F)cc3)ccc2O[C@@H]1CN(C)Cc1ccc(Cl)c(Cl)c1	i	i	i	i	i	109
COc1ccccc1C1CC(=O)Nc2cc3c(cc21)OCCO3 (centres undefined)	i	nt	i	i	i	nt
COc1ccc(-c2ccc3c(c2)[C@@H]2[C@@H](CCN2S(=O)(=O)c2ccc(F)cc2)[C@@H](CO)N3C)cc1	i	i	i	i	i	i
Cc1ccc(S(=O)(=O)/N=C2\CN(C)C(=O)N2C)cc1	i	i	nt	i	45.2	i
N#CCc1nn2c(-c3ccccc3)ccnc2c1C#N	i	i	i	i	45.6	i
O=C(CC(C(=O)c1ccccc1)c1ccccc1)c1ccccc1 (centres undefined)	i	i	nt	i	i	nt
CNC[C@@H]1Oc2ccccc2C(=O)N(C)C[C@H]1C	nt	i	nt	nt	i	nt
Cc1ccc(S(=O)(=O)Nc2cccc3c2O[C@@H](CN(C)Cc2ccc(Oc4ccccc4)cc2)[C@@H](C)CN([C@H](C)CO)C3=O)cc1	i	i	i	i	i	89.5
C[C@@H]1CCCCO[C@H](CN(C)CC2CCCCC2)[C@H](C)CN([C@@H](C)CO)C(=O)c2cc(NC(=O)c3ccncc3)ccc2O1	nt	i	i	i	i	i
Oc1[nH]c2ccc(Br)cc2c1N=NC(=S)Nc1ccc(F)cc1	i	i	i	i	i	70.4
COc1ccc2c(c1)OC1(C)CC2C(C(=O)c2ccccc2OC)C(=O)N1 (centres undefined)	i	i	i	49	nt	i
N#C/C(=C/c1ccc(-c2ccccc2)o1)c1nc(-c2cccs2)cs1	83	77	nt	i	i	i
COc1ccc(OCC(=O)NNC(=O)Cn2c(=O)cnc3ccccc32)cc1	i	i	i	i	76.0	i
Cn1cccc1/C=C1\CCc2ccccc2C1=O	55.3	i	i	nt	i	i
COc1ccc(C#Cc2ccc([C@@H]3[C@@H](CO)N4CCCCN(Cc5ccccc5F)C[C@@H]34)cc2)cc1	i	i	i	i	95	i
CC=Cc1ccc2n(c1=O)C[C@H]1[C@H](CO)[C@@H](C(=O)NCCc3ccncc3)[C@@H]2N1CCC(F)(F)F (mixture of isomers)	i	i	nt	nt	i	i
